Screening data from PubChem.
PPC-1+TRAIL kill = PPC-1 cancer cell killing with TRAIL present; PPC-1 cells + TRAIL, ATPLite viability luminescence; cell killing (% activity), % at 4 µM or 5 µM; AID 1443; 220,000 tested, 0.41% active;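 active = cell killing above 50% in the first pass at 4 µM, then a duplicate retest at 5 µM averaging 50% or more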;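 also: plate controls were cells with TRAIL plus DMSO for no effect and medium-only wells lacking cells for full effect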
STAT3 blocker = inhibitors of IL-6 induced STAT3 signaling | U3A cells, IL-6 STAT3-luciferase reporter, luminescence; host cell line lacks STAT1 | inhibition, % at 5.5 µM | 190,000 tested, 0.89% active | AID 862;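 active = inhibition above the mean inhibition across all screened compounds plus 3 SD, cut at about 44% in these data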;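 also: 0% = DMSO only wells and 100% = 100 µM nifuroxazide control wells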
STAT3 act = increases IL-6 driven STAT3 reporter signal; activation (% of control), % at 5.6 µM; U3A cells, IL-6 STAT3-luciferase reporter, luminescence; 100% = signal with IL-6 EC80 alone; 190,000 tested, 0.91% active;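 active = activation above the screen-wide mean of compound activation plus 3 SD, cut at about 130% in these data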;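 also: 0% = background luminescence of wells with medium and substrate only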
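Material: human U3A cells carrying STAT3-luciferase construct. Measured by: reporter luminescence signal. Timing: compound 1 h, then IL-6 6 h at 37 °C.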
C8 TRAIL sens = caspase-8 TRAIL sensitization; 360,000 tested, 1% active; AID 624354; NB7+C8 cells + TRAIL, ATPlite viability luminescence; inhibition (viability loss, TRAIL sensitization), % at 10 µM;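 active = compounds causing at least 50% loss of cell viability in the single-dose screen, relative to plate controls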
STAT1 inh = STAT1 signaling inhibition | NIH 3T3 STAT1-luciferase reporter, IFN-gamma, luminescence | 200,000 tested, 0.35% active | AID 920 | inhibition, % at 5.5 µM;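 active = inhibition above a set limit, the mean inhibition across all tested compounds plus 3 SD, cut at about 34% in these data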;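 also: 0% = IFN-gamma with DMSO and 100% = IFN-gamma with 300 µM nifuroxazide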
Active calls of the source: *; . = not tested or not shown. Shown are actives, neighbours in structure and some others; about 1.8% of the full set was active somewhere.

SMILES	PPC-1+TRAIL kill	STAT3 blocker	STAT3 act	C8 TRAIL sens	STAT1 inh
COc1ccc(N2CCN(c3ncnc4c3[nH]c3ccccc34)CC2)cc1	25	77*	35	38	41*
O=c1oc(-c2ccccc2)nc2sc3c(c12)CCC3	19	2	101	0	-10
Cc1c([N+](=O)[O-])c(C(=O)NC2CCCC2)nn1C	.	.	.	0	.
O=C(NCc1ccoc1)c1ccc(NC(=O)c2ccccc2Cl)cc1	6	-31	133*	9	7
O=C(CCc1nnc(CCCCc2ccccc2)o1)N1CCC(N2CCCC2)CC1	4	3	102	-5	1
CCN(CC(=O)Nc1ccc(OC)cc1)C(=O)Cc1cccs1	.	.	.	-11	.
C=CC(=O)N1C/C(=C/c2ccc(F)cc2)C(=O)/C(=C\c2ccc(F)cc2)C1	.	.	.	93*	.
O=C(CN1CCN(S(=O)(=O)c2ccc(F)cc2)CC1)Nc1ccc(Cl)c(C(F)(F)F)c1	0	3	104	60*	2
COc1ccc(NC(=O)c2c(Cl)n(C)c3ccccc23)cc1	14	-36	144*	34	-21
CCOc1ccc(C2c3[nH]c4ccccc4c3CCN2CCCn2cccn2)cc1 (stereo not given)	1	-32	134*	-7	2
C[C@H](NC(=O)c1ncn2c1c(=O)[nH]c1ccc(Br)cc12)c1ccccc1	.	.	.	91*	.
CCOC(=O)c1sc2nc(-c3ccccc3)ccc2c1N	58*	9	91	77*	-75
CC(OC(=O)c1ccc2c(c1)C(=O)N(Cc1ccncc1)C2=O)C(=O)Nc1cccc(Cl)c1Cl (stereo not given)	7	2	95	-1	4
O=S(=O)(CCNCCc1ccccc1)NC1CCCCC1	.	.	.	-9	.
CCCCSc1nnc(-c2cc3c(C(F)(F)F)nn(C)c3s2)n1C	9	13	94	-10	1
CCOC(=O)Cn1c(O)c(N=NC(=O)OC)c2ccccc21	-5	.	.	-1	.
COC(=O)C(C)Sc1nc2c([nH]c3ccccc32)c(=O)n1C (stereo not given)	22	-32	133*	-6	7
CCCCC(=O)Nc1ccc(N2CCN(c3ccc(F)cc3)CC2)cc1	.	.	.	-4	.
COc1ccccc1CNC(=O)COC(=O)Cc1c[nH]c2ccccc12	.	.	.	2	.
CCCCOCCCNC(=O)C[C@@H]1C[C@@]2(C(=O)OCC)CCCC=C2N(Cc2ccc(Cl)cc2Cl)C1=O	.	.	.	-6	.
CNc1nc(N/N=C/c2cc([N+](=O)[O-])ccc2F)nc(Nc2ccccc2)n1	.	.	.	58*	.
CC(=O)CSc1ccc(-c2nc3ccccc3[nH]2)cn1	.	.	.	75*	.
OC(c1ccc(Cl)cc1)c1ncc(-c2cccc(F)c2)[nH]1 (stereo not given)	.	.	.	3	.
Cc1ccc(C(=O)Nc2nc3ccccc3[nH]2)cc1	.	.	.	93*	.
CN(c1ccccc1)S(=O)(=O)c1ccc(Cl)c(C(=O)NCc2ccccc2CN2CCCC2)c1	.	.	.	16	.
SMILES	PPC-1+TRAIL kill	STAT3 blocker	STAT3 act	C8 TRAIL sens	STAT1 inh
CCC1=NN(C(=O)Cc2ccc([N+](=O)[O-])cc2)C(O)(C(F)(F)F)C1 (stereo not given)	15	.	.	-1	.
CC(=O)Nc1ccc(NC(=O)C(C)OC(=O)c2cc(S(=O)(=O)N(C)C)ccc2N2CCCC2)cc1 (stereo not given)	.	.	.	4	.
CCOC(=O)C1C(c2cc(OC)c(O)c(OC)c2)NC(=S)NC1(O)C(F)(F)F (stereo not given)	53*	0	98	-2	6
COC(=O)c1ccc2nc(Nc3nc4c(F)cc(F)cc4s3)sc2c1	22	94*	21	3	70*
COc1ccc(-c2nc3ccccc3c(=O)[nH]2)cc1	.	.	.	66*	.
Cn1c(=O)c2[nH]c(-c3ccccc3O)nc2n(C)c1=O	5	-16	125	.	6
COc1ccc(-c2cc(-c3ccccc3)no2)cc1	.	.	.	59*	.
Cc1ccc(S(=O)(=O)N2CCC(C(=O)NCCc3ccc(S(N)(=O)=O)cc3)CC2)cc1	53*	7	99	-6	3
Cc1cccc(NC2=NC(C)(C)N=C(N)N2)c1	44	15	90	71*	-1
CCCCOC(=O)c1ccc(Nc2ncnc3nc[nH]c23)cc1	29	4	96	11	-2
CN1CCN(c2ccc(NC(=O)c3ccc([N+](=O)[O-])o3)cc2Cl)CC1	.	.	.	43	.
